Data: ChEMBL document CHEMBL1141076 (J Med Chem, 2005)

How the values were obtained:
[1] = biological target: T1, Cyclic nucleotide-gated channel alpha-1 (Bos taurus, UniProt Q00194); assay: Apparent dissociation constant against Cyclic nucleotide gated channel alpha 1 at 0 mV
T1 sequence (Q00194 whole entry): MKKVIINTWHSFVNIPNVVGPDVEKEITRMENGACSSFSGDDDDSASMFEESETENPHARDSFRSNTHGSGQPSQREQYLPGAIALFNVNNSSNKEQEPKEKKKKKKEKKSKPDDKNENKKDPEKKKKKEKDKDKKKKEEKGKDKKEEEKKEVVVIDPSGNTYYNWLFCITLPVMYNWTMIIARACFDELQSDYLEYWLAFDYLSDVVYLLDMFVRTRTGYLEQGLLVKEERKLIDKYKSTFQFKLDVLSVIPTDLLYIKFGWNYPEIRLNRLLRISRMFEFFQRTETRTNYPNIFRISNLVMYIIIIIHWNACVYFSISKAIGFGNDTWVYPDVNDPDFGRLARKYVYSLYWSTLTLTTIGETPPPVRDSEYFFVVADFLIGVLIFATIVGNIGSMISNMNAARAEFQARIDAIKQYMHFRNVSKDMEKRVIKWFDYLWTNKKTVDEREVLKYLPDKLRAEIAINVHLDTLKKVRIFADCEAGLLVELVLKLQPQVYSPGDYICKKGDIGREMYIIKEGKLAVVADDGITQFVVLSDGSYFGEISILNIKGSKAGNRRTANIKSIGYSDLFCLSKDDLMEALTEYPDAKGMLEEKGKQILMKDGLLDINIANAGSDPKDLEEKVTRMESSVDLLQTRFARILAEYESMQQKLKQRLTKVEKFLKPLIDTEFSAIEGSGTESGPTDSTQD
Outline: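 CNGA1 (bovine) expressed in Xenopus oocytes from 5-25 ng cRNA; inside-out patches at room temperature in symmetrical 130 mM NaCl, 2 mM HEPES, 1 mM EGTA, 0.02 mM EDTA, pH 7.6, saturating cGMP with blocker in bath. Depolarizations -80 to +60 mV in 10 mV steps. Fraction of current remaining fitted with Woodhull equation, giving KD at 0 mV and zδ.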

[2] = biological target: T1, Cyclic nucleotide-gated channel alpha-1; assay: Apparent dissociation constant against Cyclic nucleotide gated channel alpha 1 at +40 mV
Outline: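 Bovine CNGA1 cRNA injected (5-25 ng) into Xenopus oocytes kept at 18 °C; inside-out excised patches recorded 1-6 days later at room temperature. Identical pipet/bath solution: 130 mM NaCl, 2 mM HEPES, 1 mM EGTA, 0.02 mM EDTA, pH 7.6. Blocker added to bath with saturating cGMP; steps -80 to +40 mV. End-of-pulse current corrected for ion accumulation/depletion. KD from I+D/I-D = KD/(KD+[D]).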

SMILES	Kd [1]	Kd [2]
CCCCNc1ccc(C(=O)OCC[N+](C)(C)CCCN)cc1	1.4 µM	0.074 µM
CCCCNc1ccc(C(=O)OCC[N+](C)(C)CCCC)cc1	5.4 µM	3.1 µM
CN(C)CCOC(=O)c1ccc(N)cc1	10000 µM	2300 µM
CN(C)CCOC(=O)c1ccc(NCCCCN)cc1	970 µM	210 µM

Now from value to compound:

Kd [1]	Kd [2]	SMILES
0.0069 µM	3e-05 µM	CCCCNc1ccc(C(=O)OCC[N+](C)(C)CCCNCCCN)cc1
4000 µM	2500 µM	CC(=O)NCCCCNc1ccc(C(=O)OCCN(C)C)cc1
